In ChEMBL document CHEMBL1152640, “Synthesis and antiproliferative evaluation of 6-arylindeno[1,2-c]quinoline derivatives” (Bioorg Med Chem, 2009):

Columns and labels:
[1] = tested on: HepG2; assay: Antiproliferative activity against human HepG2 cells after 72 hrs by XTT assay; format: functional; details: HepG2, 72 h
Method in brief: (§1)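 Cells were grown as monolayers in DMEM with 10% FBS, penicillin, streptomycin and amphotericin at 37 °C and 5% CO2. Plating was 5×10³ cells/well, with treatment for 72 h in 10% FBS medium, a medium change, then another day. XTT (1 mg/mL) plus PMS in serum-free medium was added for 4 h at 37 °C and read at 492 nm. Growth was taken as % of control (mean of n = 3). GI50 was taken from the linear portion of the curve as the 50% absorbance reduction.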

[2] = tested on: A549; assay: Antiproliferative activity against human A549 cells after 72 hrs by XTT assay; format: functional; details: A549, 72 h; method in brief: as §1
[3] = Antiproliferative activity against human HepG2(2.2.1) cells after 72 hrs by XTT assay; format: functional; details: HepG2, 72 h; method in brief: as §1
[4] = Antiproliferative activity against human H1299 cells after 72 hrs by XTT assay; format: functional; details: NCI-H1299, 72 h; method in brief: as §1
[5] = Antiproliferative activity against human Hep3B cells after 72 hrs by XTT assay; format: functional, Hep 3B2; method in brief: as §1
[6] = Cytotoxicity against human MRC5 cells after 72 hrs by XTT assay; format: cell-based; method in brief: as §1

Structure (SMILES): O=C1c2cc(O)ccc2-c2c(-c3ccc(OCCN4CCCC4)cc3)nc3ccc(F)cc3c21
- GI50 [1]: 6.1 µM
- GI50 [2]: 6.63 µM
- GI50 [3]: 5.69 µM
- GI50 [4]: 5.25 µM
- GI50 [5]: 6.34 µM
- GI50 at 72 h [6]: 6.02 µM

Structure (SMILES): O=C1c2cc(O)ccc2-c2c(-c3ccc(OCCN4CCCC4)cc3)nc3ccccc3c21
- GI50 [1]: 4.28 µM
- GI50 [2]: 4.33 µM
- GI50 [3]: 6.06 µM
- GI50 [4]: 7.05 µM
- GI50 [5]: 3.4 µM
- GI50 at 72 h [6]: 3.16 µM

Structure (SMILES): CN(C)CCCOc1ccc(-c2nc3ccccc3c3c2-c2ccc(O)cc2C3=O)cc1
- GI50 [1]: 5.59 µM
- GI50 [2]: 5.87 µM
- GI50 [3]: 6.82 µM
- GI50 [4]: 6.39 µM
- GI50 [5]: 5.34 µM
- GI50 at 72 h [6]: 4.61 µM

Structure (SMILES): O=C1c2cc(OCCN3CCCCC3)ccc2-c2c(-c3ccc(OCCN4CCCCC4)cc3)nc3ccc(F)cc3c21
- GI50 [1]: 2.82 µM
- GI50 [2]: 6.24 µM
- GI50 [3]: 3 µM
- GI50 [4]: 0.79 µM
- GI50 [5]: 0.66 µM
- GI50 at 72 h [6]: 4.52 µM

Structure (SMILES): CCc1c2c(nc3ccc(OC(=O)N4CCC(N5CCCCC5)CC4)cc13)-c1cc3c(c(=O)n1C2)COC(=O)[C@]3(O)CC [IRINOTECAN]
- GI50 [1]: 5.94 µM
- GI50 [2]: > 10 µM
- GI50 [3]: > 10 µM
- GI50 [4]: > 10 µM
- GI50 [5]: 4.73 µM
- GI50 at 72 h [6]: 77.5 µM

Structure (SMILES): COc1ccc(-c2nc3ccc(F)cc3c3c2-c2ccc(OC)cc2C3=O)cc1
- GI50 [1]: > 10 µM
- GI50 [2]: > 10 µM
- GI50 [3]: > 10 µM
- GI50 [4]: 6.44 µM
- GI50 [5]: > 10 µM
- GI50 at 72 h [6]: > 10 µM

Structure (SMILES): O=C1c2cc(OCCN3CCCCC3)ccc2-c2c(-c3ccc(OCCN4CCCCC4)cc3)nc3ccc(OCCN4CCCCC4)cc3c21
- GI50 [1]: 0.7 µM
- GI50 [2]: 0.81 µM
- GI50 [3]: 6.07 µM
- GI50 [4]: 6.26 µM
- GI50 [5]: 5.02 µM
- GI50 at 72 h [6]: 4.64 µM

Structure (SMILES): COc1ccc(-c2nc3ccccc3c3c2-c2ccc(OC)cc2C3=O)cc1
- GI50 [1]: > 10 µM
- GI50 [2]: > 10 µM
- GI50 [3]: > 10 µM
- GI50 [4]: > 10 µM
- GI50 [5]: > 10 µM
- GI50 at 72 h [6]: > 10 µM

Structure (SMILES): CC[C@@]1(O)C(=O)OCc2c1cc1n(c2=O)Cc2cc3c(CN(C)C)c(O)ccc3nc2-1 [TOPOTECAN]
- GI50 [1]: 3.83 µM
- GI50 [2]: 5.98 µM
- GI50 [3]: 4.95 µM
- GI50 [4]: > 10 µM
- GI50 [5]: 0.22 µM
- GI50 at 72 h [6]: 4.25 µM

Structure (SMILES): CN(C)CCCOc1ccc(-c2nc3ccc(F)cc3c3c2-c2ccc(O)cc2C3=O)cc1
- GI50 [1]: 5.92 µM
- GI50 [2]: 6.35 µM
- GI50 [3]: 5.62 µM
- GI50 [4]: 6.13 µM
- GI50 [5]: 6.72 µM
- GI50 at 72 h [6]: 4.75 µM

Structure (SMILES): O=C1c2cc(O)ccc2-c2c(-c3ccc(O)cc3)nc3ccc(O)cc3c21
- GI50 [1]: 5.51 µM
- GI50 [2]: 4.98 µM
- GI50 [3]: 6.61 µM
- GI50 [4]: 10.4 µM
- GI50 [5]: 12.2 µM
- GI50 at 72 h [6]: 10.3 µM
